# Assay results from different studies.
# Lines come from different studies, so protocols differ.
# JAK2: Tyrosine-protein kinase JAK2 (JAK2, Homo sapiens, UniProt O60674)
# JAK2 JH1: Tyrosine-protein kinase JAK2, JH1 (JAK2, Homo sapiens, UniProt O60674)
Compound,target,effect on,mode,technique,tested at,measurement,result
Cc1ccc(Nc2nccc(N(C)c3ccc4c(C)n(C)nc4c3)n2)cc1S(N)(=O)=O,JAK2,enzyme activity,inhibitor,,0.3 µM,inhibition,12%
FC(F)(F)Oc1cccc(-c2cnc3ccc(-c4ccncc4)nn23)c1,JAK2,enzyme activity,inhibitor,radiometric,5 µM,activity vs control,72%
Cc1nn(CC(F)(F)F)cc1Nc1nccc(NCCc2cnc[nH]2)n1,JAK2,enzyme activity,inhibitor,radiometric,1 µM,remaining activity,89%
CC(=O)Nc1c(C(C)=O)c(=O)n(C)c2nc(-c3ccc(Cl)cc3Cl)c(-c3ccc(Cl)cc3)cc12,JAK2 JH1,cell-free assay,,competition with immobilised ligand,1 µM,remaining binding,100%
CS(=O)(=O)Nc1cccc(-c2csc(NC(=O)CSc3nc4nccnc4c(=O)n3CCc3ccccc3)n2)c1,JAK2,enzyme activity,inhibitor,,10 µM,inhibition,-7%
CCCS(=O)(=O)Nc1ccc(F)c(C(=O)c2c[nH]c3ncc(-c4ccc(Cl)cc4)cc23)c1F,JAK2 JH1,enzyme activity,inhibitor,,1 µM,inhibition,< 10%
Cc1nn(CC(F)(F)F)cc1Nc1nccc(NCc2ccc(S(N)(=O)=O)cc2)n1,JAK2,enzyme activity,inhibitor,radiometric,1 µM,remaining activity,95%
COc1cc2ncnc(Nc3ccc(Oc4ccccc4)cc3C)c2cc1OC,"Tyrosine-protein kinase JAK2, JH1 (JAK2, Homo sapiens, UniProt O60674, V617F)",enzyme activity,inhibitor,,1 µM,inhibition,-11%
CC(C)c1ccc(NC(=O)c2cccs2)c(-c2nc3ccccc3[nH]c2=O)c1,JAK2,enzyme activity,inhibitor,,1 µM,activity vs control,123%
C[C@H](NC(=O)c1cnc2n1[C@](C)(Cc1ccc(C#N)cc1)C(=O)N2c1cc(Cl)c(F)c(Cl)c1)C(=O)NC1(c2ccccn2)CC1,JAK2 JH1,cell-free assay,,competition with immobilised ligand,1 µM,remaining binding,100%
O=C(CSc1nc2nccnc2c(=O)n1CCc1ccccc1)Nc1nccs1,JAK2 JH1,enzyme activity,inhibitor,,10 µM,inhibition,2%
CO[C@@H](C)c1c(Nc2ccc([C@@H](N(C)C(=O)C3CCS(=O)(=O)CC3)C(F)(F)F)cc2)cnc2cc(Cl)nn12,JAK2 JH1,cell-free assay,,competition with immobilised ligand,1 µM,remaining binding,98%
Cc1ccc(NC(=O)c2ccc(CN3CCN(C)CC3)cc2)cc1Nc1nc(-c2cccnc2)cs1,JAK2,cell-free assay,,,0.5 µM,remaining signal,96.3%
Cc1nn(CC(F)(F)F)cc1Nc1ncc(C2CC2)c(NCCc2c[nH]cn2)n1,JAK2,enzyme activity,inhibitor,radiometric,1 µM,remaining activity,123%
NS(=O)(=O)c1cc(NC(=O)C2(c3ccccc3Cl)CC2)ccc1Oc1cccc(Cl)c1,JAK2 JH1,cell-free assay,,competition with immobilised ligand,1 µM,remaining binding,100%
Nc1nc(Nc2ccc(S(N)(=O)=O)cc2)nn1C(=O)c1c(F)cccc1F,JAK2,cell-free assay,,,0.5 µM,remaining signal,19.2%
CN(c1nccc(-c2cnn3ncccc23)n1)C1CC1,JAK2 JH1,cell-free assay,,,1 µM,remaining signal,100%
COc1cc2nccc(Oc3ccc(NC(=O)c4c5n(n(-c6ccc(F)cc6)c4=O)CCCC5)cc3)c2cc1OC,JAK2,enzyme activity,inhibitor,,0.1 µM,inhibition,10%
O=C1Nc2ccc(Cl)cc2C1=Cc1cc(Cl)c(O)c(Cl)c1,JAK2,cell-free assay,,,0.5 µM,remaining signal,91.1%
c1cc(CN2CCOCC2)cc(Nc2ncc(C3CC3)c(NCCc3c[nH]cn3)n2)c1,JAK2,enzyme activity,inhibitor,radiometric,1 µM,remaining activity,82%
Cc1sc(C(=O)NC2COC2)cc1-n1cc(NC(=O)Nc2c(F)cccc2Cl)cn1,JAK2,enzyme activity,inhibitor,,10 µM,remaining activity,95%
CCS(=O)(=O)c1cc2cc(C[C@@](O)(CC(C)(C)c3ccc(F)cc3C(N)=O)C(F)(F)F)[nH]c2cn1,JAK2 JH1,cell-free assay,,competition with immobilised ligand,1 µM,remaining binding,100%
COc1cc2ncnc(Nc3ccc(Oc4ccccc4)c(C)c3C)c2cc1OC,JAK2 JH1,enzyme activity,inhibitor,,1 µM,inhibition,-2%
Cc1nn(CC(F)(F)F)cc1Nc1ncc(C2CC2)c(NCc2ccc(S(N)(=O)=O)cc2)n1,JAK2,enzyme activity,inhibitor,radiometric,1 µM,remaining activity,100%
CC(=O)N1CCC(c2ccc(C(=O)NC(=N)N)cc2C(F)(F)F)CC1,JAK2 JH1,cell-free assay,,competition with immobilised ligand,1 µM,remaining binding,100%
O=C(NCCCNc1nc(Nc2cccc(NC(=O)N3CCCC3)c2)ncc1Br)C1CCC1,JAK2,enzyme activity,inhibitor,radiometric,1 µM,remaining activity,10%
CN([C@@H]1CCc2c(CC(=O)O)c3cc(S(C)(=O)=O)ccc3n2C1)S(=O)(=O)c1ccc(F)cc1,JAK2 JH1,cell-free assay,,competition with immobilised ligand,1 µM,remaining binding,100%
Cc1ccc(NC(=O)c2ccc(C)c(C(F)(F)F)c2)cc1C#Cc1nn(C2CCC(O)CC2)c2ncnc(N)c12 (stereo not drawn),JAK2,cell-free assay,,,10 µM,remaining signal,64%
C[C@H]1CCN(c2nccc(-c3cnn4ncccc34)n2)C1,JAK2 JH1,cell-free assay,,,1 µM,remaining signal,70%
N#CCCc1ccc2c(c1)-c1[nH]c3ccc([N+](=O)[O-])cc3c1CC(=O)N2,JAK2,cell-free assay,,,0.5 µM,remaining signal,93%
Cc1nn(CC(F)(F)F)cc1Nc1ncc(Br)c(NCCc2cnc[nH]2)n1,JAK2,enzyme activity,inhibitor,radiometric,1 µM,remaining activity,106%
CN(C(=O)c1ccccc1)c1cc(N(C)c2ccc3c(c2)CCc2ccc(C(=O)NCCN4CCOCC4)cc2C3=O)ccc1F,JAK2 JH1,cell-free assay,,competition with immobilised ligand,1 µM,remaining binding,100%
CC/C(=N\NC(=O)NCc1cccc(O)c1)c1ccc(O)c(C)c1O,JAK2,enzyme activity,inhibitor,,0.1 µM,inhibition,1%
